ChEMBL document CHEMBL2169813, “Cell death triggered by synthetic flavonoids in human leukemia cells is amplified by the inhibition of extracellular signal-regulated kinase signaling” (Eur J Med Chem, 2012)
Activity calls are given as the source filed them. The rule behind the calls is not given here.

How the values were obtained:
HL-60 [1] = assay: Induction of apoptosis in human HL60 cells assessed as hypodiploid cells level incubated for 24 hrs in presence of 2 uM p38MAPK inhibitor SB203580 by flow cytometry; format: functional, cell-based
Outline: (§1)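 HL-60 cells preincubated 1 h with PD98059 (10 µM), SP600125 (10 µM) or SB203580 (2 µM), then treated with compound. Hypodiploid (apoptotic) cells quantified by flow cytometry of propidium iodide-stained nuclei. Three independent experiments, each in triplicate.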

HL-60 [2] = assay: Induction of apoptosis in human HL60 cells assessed as hypodiploid cells level incubated for 24 hrs in presence of 10 uM JNK/SAPK inhibitor SP600125 by flow cytometry; format: functional, cell-based; outline: as §1
[3] = biological target: T1, Mitogen-activated protein kinase; ERK1/ERK2 (Homo sapiens) (UniProt P27361+P28482); assay: Induction of ERK1/2 phosphorylation in human HL60 cells after 30 mins in presence of 10 uM MEK1/2 inhibitor PD98059 by Western blotting; format: cell-based; settings: HL-60
Outline: (§2)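 HL-60 cells (1 × 10⁶/mL) treated with compound (10–30 µM) for various times. Where used, PD98059 (10 µM) was added 1 h beforehand. Lysates run on 10% SDS-PAGE and immunoblotted for phosphorylated ERK 1/2, JNK/SAPK or p38MAPK. Blots stripped and reprobed for the total kinase as loading control.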

HL-60 [4] = assay: Increase in apoptosis in human HL60 cells assessed as hypodiploid cells level incubated for 24 hrs in presence of 10 uM MEK1/2 inhibitor PD98059 by flow cytometry (reference value: 16%); format: functional; outline: as §1
[5] = biological target: T2, c-Jun N-terminal kinase, JNK (Homo sapiens) (UniProt P45983+P53779+P45984); assay: Induction of JNK/SAPK phosphorylation in human HL60 cells after 6 hrs by Western blotting; format: cell-based; settings: HL-60; outline: as §2
[6] = biological target: T1, Mitogen-activated protein kinase; ERK1/ERK2 (Homo sapiens); assay: Induction of ERK1/2 phosphorylation in human HL60 cells after 6 hrs by Western blotting; format: cell-based; settings: HL-60; outline: as §2
[7] = biological target: T3, MAP kinase p38 (Homo sapiens) (UniProt O15264+Q15759+Q16539+P53778); assay: Induction of p38MAPK phosphorylation in human HL60 cells after 2 hrs by Western blotting; format: cell-based; settings: HL-60; outline: as §2
[8] = biological target: T3, MAP kinase p38 (Homo sapiens); assay: Induction of p38MAPK phosphorylation in human HL60 cells after 30 mins by Western blotting; format: cell-based; settings: HL-60; outline: as §2
[9] = biological target: T2, c-Jun N-terminal kinase, JNK (Homo sapiens); assay: Induction of JNK/SAPK phosphorylation in human HL60 cells after 30 mins by Western blotting; format: cell-based; settings: HL-60; outline: as §2
HL-60 [10] = assay: Induction of apoptosis in human HL60 cells assessed as hypodiploid cells level at 30 uM incubated for 24 hrs in presence of caspase-9 inhibitor z-LEHD-fmk by flow cytometry; format: functional, cell-based
Outline: (§3)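 HL-60 cells given 30 µM compound for 24 h, alone or with z-VAD-fmk (100 µM), z-DEVD-fmk, z-IETD-fmk or z-LEHD-fmk (each 50 µM). Propidium iodide staining, hypodiploid cells quantified by flow cytometry. Three independent experiments, each in triplicate.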

HL-60 [11] = assay: Induction of apoptosis in human HL60 cells assessed as hypodiploid cells level at 30 uM incubated for 24 hrs in presence of caspase-8 inhibitor z-IETD-fmk by flow cytometry; format: functional, cell-based; outline: as §3
HL-60 [12] = assay: Induction of apoptosis in human HL60 cells assessed as hypodiploid cells level at 30 uM incubated for 24 hrs in presence of caspase-3 and -7 inhibitor z-DEVD-fmk by flow cytometry; format: functional, cell-based; outline: as §3
HL-60 [13] = assay: Induction of apoptosis in human HL60 cells assessed as hypodiploid cells level at 30 uM incubated for 24 hrs in presence of caspase inhibitor z-VAD-fmk by flow cytometry; format: functional, cell-based; outline: as §3
HL-60 [14] = assay: Induction of procaspase-7 processing in human HL60 cells at 30 uM incubated for 24 hrs by immunoblotting method; format: functional, cell-based
Outline: (§4)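 HL-60 cells (1 × 10⁶/mL) exposed to compound, harvested at 24 h. Lysed in Tris-HCl pH 7.4/Triton X-100 buffer with phosphatase and protease inhibitors, 15 min at 4 °C. Equal protein run on SDS-PAGE (7.5% PARP, 12.5% caspases) and immunoblotted on PVDF. β-Actin used as loading control.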

HL-60 [15] = assay: Induction of procaspase-3 processing in human HL60 cells at 30 uM incubated for 24 hrs by immunoblotting method; format: functional, cell-based; outline: as §4
HL-60 [16] = assay: Induction of procaspase-6 processing in human HL60 cells at 30 uM incubated for 24 hrs by immunoblotting method; format: functional, cell-based; outline: as §4
HL-60 [17] = assay: Induction of Bid protein cleavage in human HL60 cells at 30 uM incubated for 24 hrs by Western blotting method; format: functional, cell-based; outline: as §4
HL-60 [18] = assay: Induction of procaspase-9 cleavage in human HL60 cells at 30 uM incubated for 24 hrs by immunoblotting method; format: functional, cell-based; outline: as §4
HL-60 [19] = assay: Induction of procaspase-8 hydrolysis in human HL60 cells at 30 uM incubated for 24 hrs by immunoblotting method; format: functional, cell-based; outline: as §4
HL-60 [20] = assay: Induction of cytochrome-c release in human HL60 cells at 30 uM incubated for 24 hrs by immunoblotting method; format: functional, cell-based
Outline: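 HL-60 cells treated 24 h with 30 µM compound. Cytosolic extracts immunoblotted for cytochrome c released from mitochondria. β-Actin used as loading control.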

HL-60 [21] = assay: Induction of caspase activation in human HL60 cells assessed as increase in PARP cleavage at 30 uM incubated for 24 hrs by immunoblotting method; format: functional, cell-based; outline: as §4
HL-60 [22] = assay: Induction of p21'Cip1 protein expression in human HL60 cells at 30 uM incubated for 24 hrs by Western blotting method; format: functional, cell-based; outline: as §4
HL-60 [23] = assay: Induction of cyclin D1 protein expression in human HL60 cells at 30 uM incubated for 24 hrs by Western blotting method; format: functional, cell-based; outline: as §4
HL-60 [24] = assay: Cell cycle arrest in human HL60 cells assessed as accumulation at S phase at 30 uM incubated for 24 hrs by flow cytometry (reference value: 16.7 +/- 0.5%); format: functional
HL-60 [25] = assay: Cell cycle arrest in human HL60 cells assessed as accumulation at G2/M phase at 30 uM incubated for 24 hrs by flow cytometry (reference value: 33.2 +/- 2.1%); format: functional
HL-60 [26] = assay: Cell cycle arrest in human HL60 cells assessed as accumulation at G1 phase at 30 uM incubated for 24 hrs by flow cytometry (reference value: 48 +/- 1.6%); format: functional
HL-60 [27] = assay: Cell cycle arrest in human HL60 cells assessed as accumulation at G2/M phase at 10 uM incubated for 24 hrs by flow cytometry (reference value: 33.2 +/- 2.1%); format: functional
HL-60 [28] = assay: Cell cycle arrest in human HL60 cells assessed as accumulation at G1 phase at 10 uM incubated for 24 hrs by flow cytometry (reference value: 48 +/- 1.6%); format: functional
HL-60 [29] = assay: Cell cycle arrest in human HL60 cells assessed as accumulation at S phase at 10 uM incubated for 24 hrs by flow cytometry (reference value: 16.7 +/- 0.5%); format: functional
HL-60 [30] = assay: Cell cycle arrest in human HL60 cells assessed as accumulation at subG1 phase at 10 uM incubated for 24 hrs by flow cytometry (reference value: 2.3 +/- 0.5%); format: functional
HL-60 [31] = assay: Induction of DNA fragmentation in human HL60 cells at 30 uM incubated for 24 hrs by agarose gel electrophoresis; format: functional, cell-based
Outline: (§5)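 HL-60 cells treated with the indicated concentrations. Genomic DNA extracted, run on agarose gel and visualised under UV after ethidium bromide staining, looking for internucleosomal fragmentation.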

HL-60 [32] = assay: Induction of DNA fragmentation in human HL60 cells at 10 uM incubated for 24 hrs by agarose gel electrophoresis; format: functional, cell-based; outline: as §5
HL-60 [33] = assay: Induction of apoptosis in human HL60 cells assessed as incidence of condensed and fragmented chromatin at 30 uM incubated for 24 hrs by fluorescent microscopy; format: functional, cell-based
HL-60 [34] = assay: Cytotoxicity against human HL60 cells up to 30 uM after 72 hrs by MTT assay; format: functional, cell-based
PBMC [35] = assay: Cytotoxicity against human proliferating PBMCs up to 30 uM; format: cell-based
Outline: (§6)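 HL-60 cells, quiescent (fresh) PBMC and phytohemagglutinin-activated healthy human PBMC cultured 48 h over a concentration range of compound. Proliferation measured. Means ± SE of two independent experiments, each in triplicate.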

PBMC [36] = assay: Cytotoxicity against human fresh PBMCs up to 30 uM; format: cell-based; outline: as §6
HL-60 [37] = assay: Cytotoxicity against human HL60 cells after 72 hrs by MTT assay; format: functional, cell-based; settings: HL-60, 72 h
Outline: (§7)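 MTT colorimetric assay on HL-60 and HL-60/MX1 cells (RPMI 1640, 10% heat-inactivated FBS), 72 h exposure, absorbance 570 nm. IC50 obtained graphically by curve fitting. Means ± S.E. of three independent experiments, each in triplicate.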

[38] = biological target: T1, Mitogen-activated protein kinase; ERK1/ERK2 (Homo sapiens); assay: Induction of ERK1/2 phosphorylation in human HL60 cells after 30 mins by Western blotting; format: cell-based; settings: HL-60; outline: as §2
HL-60 [39] = assay: Cell cycle arrest in human HL60 cells assessed as accumulation at subG1 phase at 30 uM incubated for 24 hrs by flow cytometry (reference value: 2.3 +/- 0.5%); format: functional
[40] = Cytotoxicity against human HL60/MX1 cells after 72 hrs by MTT assay; format: functional, cell-based; settings: HL60/MX1, 72 h; outline: as §7
HL-60 [41] = assay: Cytotoxicity against human HL60 cells at 100 uM after 72 hrs by MTT assay
HL-60 [42] = assay: Induction of apoptosis in human HL60 cells assessed as changes in nuclear morphology at 30 uM incubated for 24 hrs by fluorescence microscopy (reference value: 4.9 +/- 1.0%)

T1 sequence (P27361 whole entry, looked up): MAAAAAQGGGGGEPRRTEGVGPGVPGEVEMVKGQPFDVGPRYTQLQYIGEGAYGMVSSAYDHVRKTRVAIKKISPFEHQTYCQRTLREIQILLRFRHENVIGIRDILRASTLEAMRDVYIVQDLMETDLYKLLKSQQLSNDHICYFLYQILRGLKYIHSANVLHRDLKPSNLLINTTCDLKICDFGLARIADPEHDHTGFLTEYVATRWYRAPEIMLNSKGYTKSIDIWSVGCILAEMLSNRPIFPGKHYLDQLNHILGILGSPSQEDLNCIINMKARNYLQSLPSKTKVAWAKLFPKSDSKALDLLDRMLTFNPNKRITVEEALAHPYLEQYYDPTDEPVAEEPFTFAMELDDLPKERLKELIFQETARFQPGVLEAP
T1 sequence (P28482 whole entry, looked up): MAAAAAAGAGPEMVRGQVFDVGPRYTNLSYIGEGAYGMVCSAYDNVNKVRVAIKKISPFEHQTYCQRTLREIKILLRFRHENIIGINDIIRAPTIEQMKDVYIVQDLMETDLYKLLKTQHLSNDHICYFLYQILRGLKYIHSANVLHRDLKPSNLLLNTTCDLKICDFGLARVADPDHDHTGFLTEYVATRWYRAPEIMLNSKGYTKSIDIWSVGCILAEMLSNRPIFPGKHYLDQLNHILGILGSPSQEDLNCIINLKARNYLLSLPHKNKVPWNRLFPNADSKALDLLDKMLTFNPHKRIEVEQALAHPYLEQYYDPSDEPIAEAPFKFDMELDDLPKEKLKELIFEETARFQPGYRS

Activity [3]: inactive
Activity [5]: Active
Activity [6]: Active
Activity [7]: inactive
Activity [8]: Active
Activity [9]: Active
Activity [38]: Active
SMILES: COC(=O)c1c(C)c(C)cc2c(=O)cc(-c3ccccc3Cl)oc12
Activity (HL-60 [1]): Active
Activity (HL-60 [2]): Active
Activity (HL-60 [4]): 32%
Activity (HL-60 [10]): inactive
Activity (HL-60 [11]): inactive
Activity (HL-60 [12]): inactive
Activity (HL-60 [13]): inactive
Activity (HL-60 [14]): Active
Activity (HL-60 [15]): Active
Activity (HL-60 [16]): Active
Activity (HL-60 [17]): Active
Activity (HL-60 [18]): Active
Activity (HL-60 [19]): Active
Activity (HL-60 [20]): Active
Activity (HL-60 [21]): Active
Activity (HL-60 [22]): Active
Activity (HL-60 [23]): Active
Activity (HL-60 [24]): 7.8%
Activity (HL-60 [25]): 13.5%
Activity (HL-60 [26]): 47.2%
Activity (HL-60 [27]): 22.9%
Activity (HL-60 [28]): 54.9%
Activity (HL-60 [29]): 16.7%
Activity (HL-60 [30]): 6.3%
Activity (HL-60 [31]): Active
Activity (HL-60 [32]): Active
Activity (HL-60 [33]): Active
Activity (HL-60 [34]): Active
Activity (PBMC [35]): Non-toxic
Activity (PBMC [36]): Non-toxic
IC50 (HL-60 [37]): 9.3 µM
Activity (HL-60 [39]): 28.1%
IC50 [40]: 70.7 µM
Activity (HL-60 [41]): Active
Activity (HL-60 [42]): 30.6%
